pEC50: −log10 of the molar value.

Series [1] has as its target Glucagon-like peptide 1 receptor (Homo sapiens, UniProt P43220). As to the kind of experiment: Agonist activity at human GLP-1 receptor expressed in HEK293 cells assessed as cAMP accumulation after 30 mins by HTRF assay. Type of series: functional, cell-based. On the technique in general: cAMP levels reflect the balance of adenylyl cyclase and phosphodiesterase activity.

Series [2] in a line: AUC in C57/BL6 mouse at 1 mg/kg, sc by LC-MS/MS analysis. The format is ADME, organism-based. Conditions: in vivo. The gist of the method: (§1)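 Female C57/Bl6 mice given single 1 mg/kg sc dose; animals sacrificed and blood collected at 0.083, 0.25, 1, 2, 4, 8, 16 and 24 h. Plasma analysed by LC-MS/MS after protein precipitation; parameters from mean plasma concentrations by noncompartmental analysis.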

In another series the target is Glucagon receptor (Homo sapiens, UniProt P47871). Briefly: Agonist activity at human glucagon receptor expressed in HEK293 cells assessed as cAMP accumulation after 30 mins by HTRF assay. Type of series: functional, cell-based.
Sequence of Glucagon receptor (P47871 whole entry): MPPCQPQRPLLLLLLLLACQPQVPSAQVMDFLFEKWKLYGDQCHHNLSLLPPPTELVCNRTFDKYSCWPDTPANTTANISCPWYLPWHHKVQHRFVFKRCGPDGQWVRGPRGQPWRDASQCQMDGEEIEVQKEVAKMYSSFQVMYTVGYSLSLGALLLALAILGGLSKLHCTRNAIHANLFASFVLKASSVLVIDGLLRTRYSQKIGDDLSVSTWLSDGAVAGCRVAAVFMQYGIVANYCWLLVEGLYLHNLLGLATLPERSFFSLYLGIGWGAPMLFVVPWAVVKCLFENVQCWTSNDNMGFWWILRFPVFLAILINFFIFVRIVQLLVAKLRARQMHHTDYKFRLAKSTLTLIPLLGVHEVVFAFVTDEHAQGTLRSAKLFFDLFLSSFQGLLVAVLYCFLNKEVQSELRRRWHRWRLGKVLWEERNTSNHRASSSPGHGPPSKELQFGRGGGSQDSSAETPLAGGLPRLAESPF
The nature of series [3]: Tmax in C57/BL6 mouse at 1 mg/kg, sc by LC-MS/MS analysis. The format is ADME, organism-based. The note with it: in vivo. The gist of the method: as §1
The nature of series [4]: Half life in C57/BL6 mouse at 1 mg/kg, sc by LC-MS/MS analysis. The format is ADME, organism-based. The note with it: in vivo. Summed up: as §1
Series [5] is described as follows: Cmax in C57/BL6 mouse at 1 mg/kg, sc by LC-MS/MS analysis. Set-up: dose 1 mg/kg, route subcutaneous. Type of series: ADME, organism-based. Conditions: in vivo. The gist of the method: as §1

Sequence of Glucagon-like peptide 1 receptor (P43220 whole entry): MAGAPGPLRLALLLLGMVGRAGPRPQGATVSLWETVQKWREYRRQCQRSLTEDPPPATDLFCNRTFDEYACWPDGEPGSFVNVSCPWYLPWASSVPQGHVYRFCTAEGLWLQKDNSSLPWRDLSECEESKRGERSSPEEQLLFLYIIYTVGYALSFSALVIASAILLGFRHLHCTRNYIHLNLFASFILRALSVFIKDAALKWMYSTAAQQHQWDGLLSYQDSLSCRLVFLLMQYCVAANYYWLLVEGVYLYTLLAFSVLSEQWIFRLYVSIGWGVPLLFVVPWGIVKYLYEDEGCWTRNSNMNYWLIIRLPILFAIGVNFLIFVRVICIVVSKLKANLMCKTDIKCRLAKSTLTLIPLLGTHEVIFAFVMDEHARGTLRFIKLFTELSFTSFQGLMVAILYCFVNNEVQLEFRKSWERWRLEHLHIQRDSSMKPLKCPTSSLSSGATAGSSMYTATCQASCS

As usually defined, the pEC50 is the EC50 on a negative log10 scale, so that one unit is a factor of ten. The term AUC denotes concentration integrated over time. A high value points to more exposure. A word on the Tmax: it is the time from dosing to the highest level. For orientation: half-life means the time in which the quantity being followed falls by half. A lower half-life goes with fast loss. In general, Cmax refers to the highest concentration seen after dosing. Take `CCCCCCCCCCCCCCCC(=O)N[C@@H](CCC(=O)NCCCC[C@H](NC(=O)[C@H](CO)NC(=O)[C@@H]1CCCN1C(=O)[C@@H]1CCCN1C(=O)[C@@H]1CCCN1C(=O)[C@H](C)NC(=O)CNC(=O)[C@H](CO)NC(=O)[C@H](CO)NC(=O)[C@@H]1CCCN1C(=O)CNC(=O)CNC(=O)[C@H](CC(N)=O)NC(=O)[C@H](CCCCN)NC(=O)[C@H](CC(C)C)NC(=O)[C@H](Cc1c[nH]c2ccccc12)NC(=O)[C@H](CCC(=O)O)NC(=O)[C@@H](NC(=O)[C@H](Cc1ccccc1)NC(=O)[C@H](CC(=O)O)NC(=O)[C@H](CCC(N)=O)NC(=O)[C@H](C)NC(=O)[C@H](CCCNC(=N)N)NC(=O)[C@H](CCCNC(=N)N)NC(=O)[C@H](CO)NC(=O)[C@H](CC(=O)O)NC(=O)[C@H](CCSC)NC(=O)[C@H](CCC(N)=O)NC(=O)[C@H](CCCCN)NC(=O)[C@H](CO)NC(=O)[C@H](CC(C)C)NC(=O)[C@H](CC(=O)O)NC(=O)[C@H](CO)NC(=O)[C@@H](NC(=O)[C@H](Cc1ccccc1)NC(=O)[C@@H](NC(=O)CNC(=O)[C@H](CCC(N)=O)NC(=O)[C@H](CO)NC(=O)[C@@H](N)Cc1cnc[nH]1)[C@@H](C)O)[C@H](C)O)[C@@H](C)CC)C(N)=O)C(N)=O`: the figures for the pEC50 (in series [1]; at Glucagon receptor) were 11.28 and 11.21, respectively. Moreover, the AUC in series [2] was 17 µg·h/mL. Besides, the Tmax in series [3] worked out at 2 h. Also, the half-life in series [4] is 2.2 h. The same compound gave a Cmax in series [5] of 3.45 µg/mL.
As for `CC[C@H](C)[C@H](NC(=O)[C@H](Cc1ccccc1)NC(=O)[C@H](CC(C)C)NC(=O)[C@H](CCCNC(=N)N)NC(=O)[C@@H](NC(=O)[C@H](CCCNC(=N)N)NC(=O)[C@H](CCCNC(=N)N)NC(=O)[C@H](CO)NC(=O)[C@H](CC(=O)O)NC(=O)[C@H](CCSC)NC(=O)[C@H](CCC(N)=O)NC(=O)[C@H](CCCCN)NC(=O)[C@H](CO)NC(=O)[C@H](CC(C)C)NC(=O)[C@H](CC(=O)O)NC(=O)[C@H](CO)NC(=O)[C@@H](NC(=O)[C@H](Cc1ccccc1)NC(=O)[C@@H](NC(=O)CNC(=O)[C@H](CCC(=O)O)NC(=O)CNC(=O)[C@@H](N)Cc1cnc[nH]1)[C@@H](C)O)[C@@H](C)O)C(C)C)C(=O)N[C@@H](CCC(=O)O)C(=O)N[C@@H](Cc1c[nH]c2ccccc12)C(=O)N[C@@H](CC(C)C)C(=O)N[C@@H](CCCCN)C(=O)N[C@@H](CC(N)=O)C(=O)NCC(=O)NCC(=O)N1CCC[C@H]1C(=O)N[C@@H](CO)C(=O)N[C@@H](CO)C(=O)NCC(=O)N[C@@H](C)C(=O)N1CCC[C@H]1C(=O)N1CCC[C@H]1C(=O)N1CCC[C@H]1C(=O)N[C@@H](CO)C(N)=O`, the pEC50 in series [1] is 11.74; at Glucagon receptor, 4.24.
For `CCCCCCCCCCCCCCCC(=O)N[C@@H](CCC(=O)NCCCC[C@H](NC(=O)[C@@H]1CCCN1C(=O)[C@@H]1CCCN1C(=O)[C@@H]1CCCN1C(=O)[C@H](C)NC(=O)CNC(=O)[C@H](CO)NC(=O)[C@H](CO)NC(=O)[C@@H]1CCCN1C(=O)CNC(=O)CNC(=O)[C@H](CC(N)=O)NC(=O)[C@H](CCCCN)NC(=O)[C@H](CC(C)C)NC(=O)[C@H](Cc1c[nH]c2ccccc12)NC(=O)[C@H](CCC(=O)O)NC(=O)[C@@H](NC(=O)[C@H](Cc1ccccc1)NC(=O)[C@H](CC(=O)O)NC(=O)[C@H](CCC(N)=O)NC(=O)[C@H](C)NC(=O)[C@H](CCCNC(=N)N)NC(=O)[C@H](CCCNC(=N)N)NC(=O)[C@H](CO)NC(=O)[C@H](CC(=O)O)NC(=O)[C@H](CCSC)NC(=O)[C@H](CCC(N)=O)NC(=O)[C@H](CCCCN)NC(=O)[C@H](CO)NC(=O)[C@H](CC(C)C)NC(=O)[C@H](CC(=O)O)NC(=O)[C@H](CO)NC(=O)[C@@H](NC(=O)[C@H](Cc1ccccc1)NC(=O)[C@@H](NC(=O)CNC(=O)[C@H](CCC(N)=O)NC(=O)[C@H](CO)NC(=O)[C@@H](N)Cc1cnc[nH]1)[C@@H](C)O)[C@@H](C)O)[C@@H](C)CC)C(N)=O)C(N)=O` the same measures were 11.24 and 11.20.
With `CC[C@H](C)[C@H](NC(=O)[C@H](Cc1ccccc1)NC(=O)[C@H](CC(C)C)NC(=O)[C@H](CCCNC(=N)N)NC(=O)[C@@H](NC(=O)[C@H](C)NC(=O)[C@H](CCC(=O)O)NC(=O)[C@H](CCC(=O)O)NC(=O)[C@H](CCC(=O)O)NC(=O)[C@H](CCSC)NC(=O)[C@H](CCC(N)=O)NC(=O)[C@H](CCCCN)NC(=O)[C@H](CO)NC(=O)[C@H](CC(C)C)NC(=O)[C@H](CC(=O)O)NC(=O)[C@H](CO)NC(=O)[C@@H](NC(=O)[C@H](Cc1ccccc1)NC(=O)[C@@H](NC(=O)CNC(=O)[C@H](CCC(=O)O)NC(=O)CNC(=O)[C@@H](N)Cc1cnc[nH]1)[C@@H](C)O)[C@@H](C)O)C(C)C)C(=O)N[C@@H](CCC(=O)O)C(=O)N[C@@H](Cc1c[nH]c2ccccc12)C(=O)N[C@@H](CC(C)C)C(=O)N[C@@H](CCSC)C(=O)N[C@@H](CC(N)=O)C(=O)N[C@H](C(=O)N[C@@H](CCCCN)C(=O)N[C@@H](CCCNC(=N)N)C(=O)N[C@@H](CC(N)=O)C(=O)N[C@@H](CCCNC(=N)N)C(=O)NCC(=O)N[C@@H](C)C(=O)N1CCC[C@H]1C(=O)N1CCC[C@H]1C(=O)N1CCC[C@H]1C(=O)N[C@@H](CO)C(N)=O)[C@@H](C)O`, the pEC50 in series [1] is 11.92; at Glucagon receptor it was less than 4.00.
“H-HGEGTFTSDLSKQMDSRRAQDFVEWLKNGGPSSGAPPPS-NH2”: the pEC50 in series [1] was 10.65; at Glucagon receptor it was 5.00.
Turning to “H-HGEGTFTSDLSKQMDSRRAQDFVQWLKNGGPSSGAPPPS-NH2”, the pEC50 is 10.25 in series [1] and 4.38 on Glucagon receptor.
In the case of “H-HSEGTFTSDLSKQMDSRRAQDFIEWLKNGGPSSGAPPPS-NH2”, the pEC50 on Glucagon receptor was 6.77.
Regarding H-HSQGTFTSDLSKQMDSRRAQDFIEWLKNG-NH2, the pEC50 was 11.09 in series [1] and 11.72 on Glucagon receptor.
For the compound H-HSQGTFTSDLSKQMDSRRAQDFIEWLKNGGPSS-NH2, the pEC50 in series [1] was 10.82; at Glucagon receptor, 11.05.
As for “H-HSQGTFTSDLSKQMDSRRAQDFIEWLKNGGPSSNNIA-NH2”, the pEC50 in series [1] was 10.76; at Glucagon receptor it was 10.81.
Turning to “H-HSQGTFTSDLSKQMEEEAVRLFIEWLMNTKRNRGAPPPS-NH2”, the results for the pEC50 (in series [1]; at Glucagon receptor) were 11.66 and 8.91, respectively.

These data come from ChEMBL document CHEMBL4049452 (J Med Chem, 2017).
